High-throughput results from PubChem.
CaV13 ICDI inh = Disruptors of the CACNA1D IQ motif to Ca2+-dependent inactivation inhibitor domain association, primary screening, Förster resonance energy transfer in intact living …; HEK cells, CFP/YFP FRET ICDI-IQ, plate reader, 10 min; percent FRET-ratio fall versus neutral wells; inhibition, % at 12.3 µM; actives 0.098% (n = 340,000); AID 743397;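 active = mean replicate inhibition of at least 30% and at least 1% of replicates passing that level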;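 note: 0% = median of the neutral control wells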
S100A4 MyoIIA = S100A4-myosin IIA interaction inhibition | P26447 | S100A4/TAMRA-MyoIIA peptide fluorescence polarization | inhibition, % at 10.7 µM | actives 0.14% (n = 360,000);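 active = mean inhibition of at least 70% across replicates, with every replicate also reaching that level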
Target sequence (P26447 whole entry, looked up): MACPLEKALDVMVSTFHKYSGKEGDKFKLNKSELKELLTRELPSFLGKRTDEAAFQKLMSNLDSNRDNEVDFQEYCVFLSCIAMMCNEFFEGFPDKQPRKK
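Test system: S100A4 monomer protein. Medium: HEPES buffer with Ca2+, pH 7.2. Reagent: fluorescent myosin IIA peptide, 5 nM. Compound dosing: single-point compound testing. Timing: 5 min between mix addition and reading. Benchmarks: DMSO neutral and TFP positive wells.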
MLL AF4-AF9 inh = blocks AF4 peptide binding to human AF9. P42568. inhibition, % at 10 µM. AlphaScreen, biotin-AF4 peptide binding to FLAG-AF9. AID 651704. actives 0.47% (n = 350,000);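 active = every replicate reaching a set inhibition limit, whatever the replicate mean, cut at about 25% in these data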;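 note: 0% = plate neutral control median and 100% = total signal loss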
DENV2 CPE rescue = DENV2-induced cell death inhibition; actives 1.7% (n = 350,000); CPE inhibition, % at 9.99 µM; DENV2-infected cells, cytopathic effect rescue, plate reader; in the data active = CPE inhibition above about 20%, passing the limit was not always enough; tested in BHK-21 cells;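 note: 0% = median of neutral control wells and 100% = median of positive control wells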
SIRT5 inh = blocks human SIRT5 desuccinylation of peptide | actives 1.1% (n = 330,000) | Purified SirT5, succinyl-peptide AMC, trypsin-coupled fluorescence | inhibition, % at 15 µM | Q9NXA8; in the data active = inhibition above about 15%
Target sequence (Q9NXA8 whole entry, looked up): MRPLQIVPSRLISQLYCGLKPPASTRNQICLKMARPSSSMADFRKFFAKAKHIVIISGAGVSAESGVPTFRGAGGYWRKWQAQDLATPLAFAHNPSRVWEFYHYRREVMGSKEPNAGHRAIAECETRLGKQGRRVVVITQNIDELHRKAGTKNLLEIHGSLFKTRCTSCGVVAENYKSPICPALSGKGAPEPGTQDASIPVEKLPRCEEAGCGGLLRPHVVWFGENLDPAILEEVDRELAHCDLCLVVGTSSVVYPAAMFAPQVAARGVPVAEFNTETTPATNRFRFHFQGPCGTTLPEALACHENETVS
* hit, by the source's call; u = inconclusive; x = no result given; + = active, no number; ! = a repeat was not active. This is a sample that favours compounds with a hit; in the whole collection about 2.7% have one here.

SMILES	CaV13 ICDI inh	S100A4 MyoIIA	MLL AF4-AF9 inh	DENV2 CPE rescue	SIRT5 inh
COC(=O)CSc1ccc2nnc(-c3ccc(OC)c(OC)c3)n2n1	-7.4	-4.6	32.5*	2.7	4.7
Cc1c(C(=O)Nc2cccc(F)c2)cnn1-c1ccccc1	3.5	3.7	-2.4	49.7*	-3.6
CSCc1cc(N2CCCC2)nc(-c2ccccc2)n1	-2.5	-0.8	-1.0	-7.2	1.6
COCCCNCC(O)COc1ccccc1F (configuration not stated)	-2.8	-1.7	0.1	11.5	1.8
Cc1cccc2nc(-c3ccccc3)c(-c3ccc(CN4CCC5(CC4)CNc4ccccc45)cc3)nc12	-11.7	-2.5	2.6	6.3	x
CCCC#Cc1cnc2c(c1)C(=O)N([C@H](C)CO)C[C@H](C)[C@H](CN(C)Cc1cccnc1)O2	x	14.2	-0.9	4.0	-10.5
CN1c2ccc(-c3ccccc3F)cc2[C@H]2[C@H](CCN2C(=O)c2cccc(F)c2)[C@H]1CO	x	x	x	14.2	x
Cc1ccc(S(=O)(=O)N[C@H]2CC[C@H](CCNC(=O)C3CCCC3)O[C@H]2CO)cc1	x	-3.9	0.3	26.7*	-1.6
O=C(C[C@@H]1CC[C@@H]2[C@H](COC[C@H](O)CN2Cc2ccc3c(c2)OCO3)O1)Nc1ccc(-c2ccccc2)cc1	x	-4.7	0.2	3.0	15.2*
O=[N+]([O-])c1cc(CN2CCN(c3cccc(C(F)(F)F)c3)CC2)c2cccnc2c1O	-14.2	0.4	35.6*	6.2	-3.1
C[C@@H]1CCCCO[C@@H](CN(C)S(=O)(=O)c2ccccc2)[C@@H](C)CN([C@H](C)CO)C(=O)c2cc(NC(=O)Nc3ccccc3)ccc2O1	x	7.1	1.3	65.5*	3.5
C[C@@H]1CN([C@H](C)CO)S(=O)(=O)c2ccc(Br)cc2O[C@@H]1CN(C)CC1CC1	x	8.6	0.8	7.7	-4.0
CN(C)CC(=O)Nc1ccc2c(c1)[C@H]1C[C@@H](CC(=O)NCC3CC3)O[C@@H](CO)[C@H]1O2	x	-7.6	-2.4	0.8	1.2
CCCNC(=O)Nc1ccc2c(c1)OC[C@@H](C)N(Cc1ccc(-c3ccccn3)cc1)C[C@H](C)[C@H](OC)CN(C)C2=O	x	9.4	4.5	0.5	x
C[C@H]1CN([C@@H](C)CO)C(=O)c2cc(N(C)C)ccc2O[C@H]1CN(C)Cc1ccc(Oc2ccccc2)cc1	x	7.6	44.6*	1.6	-4.1
C=CCNC(=O)[C@@H]1[C@H]2C(=O)O[C@H](c3ccccc3)[C@H](c3ccccc3)N2[C@H](c2ccc(O)cc2)[C@@]12C(=O)Nc1ccc(C#CCC(C(=O)OC)C(=O)OC)cc12	x	-1.4	-2.6	31.6*	9.4
C/C=C/c1ccc([C@@H]2[C@@H](CO)N(C(C)=O)[C@H]2CN(C(=O)COC)C(C)C)cc1	x	2.9	0.6	5.0	33.5*
CCn1cc(C(=O)O)c(=O)c2cc(F)c(N3CCN(C(=S)NC(=O)c4ccc(F)cc4)CC3)cc21	-2.6	-0.4	2.8	-0.6	1.0
CCCC#Cc1ccc2c(c1)[C@@H]1[C@@H](CCN1C(=O)CC1CC1)[C@@H](CO)N2C	x	-18.2	1.8	74.3*	0.2
COc1cccc(CN2C[C@@H](C)[C@H](OC)CN(C)C(=O)c3cc(NS(=O)(=O)c4cn(C)cn4)ccc3OC[C@H]2C)c1	x	-36.8	1.9	-1.2	x
C[C@@H]1CN([C@@H](C)CO)C(=O)c2cccc(NC(=O)Nc3ccccc3)c2O[C@@H]1CN(C)CC1CCCCC1	x	5.5	0.1	35.9*	9.3
COc1ccc(S(=O)(=O)N[C@H]2C=C[C@@H](CC(=O)NCCc3ccccc3)O[C@H]2CO)cc1	x	-1.0	-2.9	9.5	-0.5
O=C(c1ccccc1)c1nccc2ccccc12	-19.4	1.2	2.2	1.1	-3.9
N#Cc1c(F)cccc1N1CCC(C#N)CC1	2.0	0.9	-2.1	4.5	-9.7
COc1ccccc1-c1ccc([C@H]2[C@@H](CO)N(C(=O)NC3CCCCC3)[C@H]2C#N)cc1	x	5.3	-1.8	-6.0	-1.6
SMILES	CaV13 ICDI inh	S100A4 MyoIIA	MLL AF4-AF9 inh	DENV2 CPE rescue	SIRT5 inh
CCN(CC)c1ccc2nc3ccc(N)cc3[n+](-c3ccccc3)c2c1	-11.2	+	49.8*	u	-1.7
Cc1cccnc1NC(=O)c1ccc(S(=O)(=O)N2CCCCC2)cc1	x	2.6	-3.7	-11.1	2.2
C[C@@H]1CN([C@H](C)CO)C(=O)c2cc(NS(=O)(=O)c3cn(C)cn3)ccc2O[C@H]1CN(C)Cc1ccccc1	x	9.9	-0.5	20.8*	-7.9
Cc1noc(C)c1S(=O)(=O)Nc1ccc2c(c1)C(=O)N([C@H](C)CO)C[C@H](C)[C@@H](CN(C)Cc1ccc(C(F)(F)F)cc1)OCCCC[C@H](C)O2	x	4.3	1.6	8.9	25.1*
NC(=O)CC[C@H](NC(=O)[C@H](Cc1ccccc1)n1c(=O)[nH]c2ccccc2c1=O)C(=O)N1CCC[C@H]1C(=O)O	x	-3.0	-1.5	66.3*	-20.9
C[C@@H](NC(=O)C[C@H]1C=C[C@@H](NC(=O)C2CCC2)[C@H](CO)O1)c1ccccc1	x	100.8*	3.0	-5.5	3.8
COC(=O)[C@]12CCCCC=C1N(Cc1cccc3ccccc13)C(=O)[C@H](CC(=O)N1CCSCC1)C2	-9.9	6.4	7.9	32.1*	-0.4
CO[C@H]1CN(C)C(=O)c2cc(NC(=O)NC3CCCCC3)ccc2OC[C@H](C)N(CCc2ccccc2)C[C@@H]1C	x	-5.1	3.3	3.1	24.8*
CN(C)CCCNC(=O)OC1CC2CC1[C@H]1CCCCN1C2=O (some centres not stated)	-4.5	11.5	3.7	47.7*	-1.4
CCC(C)(C)n1nnnc1C(c1cc2cc(C)ccc2[nH]c1=O)N1CCCc2ccccc21 (configuration not stated)	-8.0	-1.1	7.9	5.8	17.3*
COc1ccc(NC(=O)N(C)C[C@@H]2Oc3c(NC(=O)C4CCCCC4)cccc3C(=O)N([C@H](C)CO)C[C@@H]2C)cc1	x	18.1	-2.0	-3.6	-1.6
C[C@H](CO)N1C[C@H](C)[C@H](CN(C)S(=O)(=O)c2ccc(Cl)cc2)OCc2ccccc2-c2c(n(C)c3ccccc23)C1=O	-6.8	0.7	2.9	-12.9	21.7*!
Cc1ccc(S(=O)(=O)NCC[C@H]2CC[C@H](NC(=O)Nc3ccccc3F)[C@H](CO)O2)cc1	x	-0.7	0.3	5.0	-2.0
